Biological target: KIX-KID interaction (Homo sapiens, UniProt P16220+Q92793)
Assay: KIX-KID split renilla luciferase
Type: biochemical
How it was run: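 RLuc split into N-terminal (RLucN) and C-terminal (RLucC) halves. RLucC-KIX and KID-RLucN fusions combined with a range of test compound concentrations (top 50 or 100 μM) at 4 °C. Residual RLuc luminescence read after 20 h. Stocks in DMSO, or DMF for one unstable compound. IC50 in μM from at least two independent experiments, each in duplicate.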

KIX-KID interaction, sequence (Q92793 587-666 limits assumed): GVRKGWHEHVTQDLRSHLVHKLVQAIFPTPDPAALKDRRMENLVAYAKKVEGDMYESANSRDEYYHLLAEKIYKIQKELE
KIX-KID interaction, sequence (P16220 87-146 limits assumed): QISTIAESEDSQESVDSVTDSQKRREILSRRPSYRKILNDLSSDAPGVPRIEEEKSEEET

Compound	KIX-KID inhibition (IC50) (split RLuc assay, 4 °C, 20 h incubation, mean ± SD)	Inhibition of KIX-KID interaction in initial screen (NCI diversity set screen at 10 μM)
O=[N+]([O-])c1cc(NCc2cccc3nonc23)ccc1Cl [9a]	inactive	–
O=[N+]([O-])c1ccc(Sc2cccc[n+]2[O-])c2nonc12 [compound 1, 2-[(7-nitrobenzo[c][1,2,5]oxadiazol-4-yl)thio]pyridine 1-oxide]	–	consistently shown to efficaciously inhibit KIX-KID interaction
